SKN-1 inh – C. elegans SKN-1 inhibition; inhibition, % at 21.8 µM; C. elegans VP596 Pgst-4::GFP/RFP ratio, acrylamide-induced, 24 h; 0.49% of 360,000 active; AID 624304;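 active = interference check ratio from 0.5 to 1.5 plus GFP to RFP signal ratio inhibition reaching or exceeding a fixed threshold, cut at about 30% in these data, passing the limit was not always enough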
DNMT1 block – inhibitors of human DNMT1; P26358; DNMT1 molecular beacon, Hinp1I cleavage, fluorescence; inhibition (reported as % activation of signal), % at 10 µM; 0.83% of 360,000 active; AID 588458; in the data active = inhibition above about 50%
Rpn11 inh – Rpn11 (human) deubiquitinase inhibition | O00487 | human 26S proteasome, Ub4-pepOG fluorescence polarization; 20S core pre-blocked with epoxomicin | inhibition, % at 20 µM | 0.59% of 360,000 active;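 active = inhibition at 20 µM, scaled to each plate's controls, above about 33%, limit read from the data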
CSN deneddyl inh – blocks human CSN-mediated cullin deneddylation; Q92905; Purified CSN, SCF-Nedd8-OG deneddylation, fluorescence polarization; inhibition, % at 12.5 µM; 0.38% of 360,000 active; AID 651999;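 active = pattern-corrected inhibition above about 35%, with an unprinted fluorescence ratio check between 0.5 and 1.5, limit read from the data, passing the limit was not always enough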;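 note: 0% = enzyme with substrate and 100% = substrate without enzyme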
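Test system: Human Csn5 produced in HEK293T cells | Compound: 12.5 µM single point | Times: 90 min, room temperature | Signal: Fluorescence polarization readout | Read-out basis: % inhibition of substrate cleavage by Csn5 | Controls: no-enzyme wells high, enzyme-with-substrate wells low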
MT1-MMP act inh – MT1-MMP (human) activation inhibition; P50281; GFP/RFP ratio change, % at 20 µM; HT1080 RFP-PRO-GFP cells, GFP/RFP ratio fluorescence, overnight; percent of plate control window, DMSO zero; 0.061% of 360,000 active; AID 651647;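 active = GFP/RFP ratio change of at least 30% with cell ATP level not reduced by more than half and red fluorescence within 50% of control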
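Assay system: HT1080 RFP-PRO-GFP cells. Benchmarks: DMSO vehicle wells and RFP-L50D-GFP reporter cell wells. Times: overnight cell settling, then overnight compound exposure, 37 °C, 5% CO2. Compound: 20 µM single dose, 1% DMSO. Read-out basis: GFP/RFP fluorescence ratio.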
SUMO1-SIM PPI – SUMO1-SIM interaction modulation | P63165 | SUMO1 binding to a labelled peptide, TR-FRET, 1 h | inhibition, % at 20 µM | 0.33% of 360,000 active; in the data active = inhibition above about 37%
Target sequence (P63165 whole entry, looked up): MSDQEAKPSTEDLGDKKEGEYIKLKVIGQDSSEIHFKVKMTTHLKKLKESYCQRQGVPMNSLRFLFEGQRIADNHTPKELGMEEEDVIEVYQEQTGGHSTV
DNMT1 interf DR – counter-screen for DNMT1 inhibitors: spectral interference, dose response; 200 tested, under 10 active; molecular beacon fluorescence; shares compounds with DNMT1 block; IC50, µM; call rule not given here
DNMT1 inh conf – DNMT1 inhibition confirmation, single concentration | AID 602385 | shares compounds with DNMT1 block | DNMT1 molecular beacon HinP1I cleavage, fluorescence | inhibition, % at 10 µM | 8% of 2,300 active;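 active = average inhibition of at least 30% in the single-concentration confirmation test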
DNMT1 interf – counter-screen for DNMT1 inhibitors: spectral interference; DNMT1 molecular beacon spectral interference counterscreen, fluorescence 485/520; 1% of 2,300 active; shares compounds with DNMT1 block; activation (fluorescence interference), % at 10 µM; AID 602387;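 active = activation of at least 30% at 10 µM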;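 note: DNMT1 catalytic domain with a HinP1I cleavage step and a FAM/dabcyl DNA beacon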
Rpn11 inh conf – confirmation of human proteasome Rpn11 inhibitors | shares compounds with Rpn11 inh | purified human 26S proteasome, Ub4-pepOG fluorescence polarization; proteasome pretreated with epoxomicin | inhibition, % at 20 µM | 29% of 1,900 active | AID 602318
MMP-2 counter – counter-screen for RPN11 inhibitors: inhibition of human MMP-2. shares compounds with Rpn11 inh. recombinant MMP-2, FRET peptide cleavage fluorescence. inhibition, % at 20 µM. 4% of 1,900 active. AID 602330;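 note: human MMP-2 activated beforehand with APMA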
Target sequence (P08253 whole entry, looked up): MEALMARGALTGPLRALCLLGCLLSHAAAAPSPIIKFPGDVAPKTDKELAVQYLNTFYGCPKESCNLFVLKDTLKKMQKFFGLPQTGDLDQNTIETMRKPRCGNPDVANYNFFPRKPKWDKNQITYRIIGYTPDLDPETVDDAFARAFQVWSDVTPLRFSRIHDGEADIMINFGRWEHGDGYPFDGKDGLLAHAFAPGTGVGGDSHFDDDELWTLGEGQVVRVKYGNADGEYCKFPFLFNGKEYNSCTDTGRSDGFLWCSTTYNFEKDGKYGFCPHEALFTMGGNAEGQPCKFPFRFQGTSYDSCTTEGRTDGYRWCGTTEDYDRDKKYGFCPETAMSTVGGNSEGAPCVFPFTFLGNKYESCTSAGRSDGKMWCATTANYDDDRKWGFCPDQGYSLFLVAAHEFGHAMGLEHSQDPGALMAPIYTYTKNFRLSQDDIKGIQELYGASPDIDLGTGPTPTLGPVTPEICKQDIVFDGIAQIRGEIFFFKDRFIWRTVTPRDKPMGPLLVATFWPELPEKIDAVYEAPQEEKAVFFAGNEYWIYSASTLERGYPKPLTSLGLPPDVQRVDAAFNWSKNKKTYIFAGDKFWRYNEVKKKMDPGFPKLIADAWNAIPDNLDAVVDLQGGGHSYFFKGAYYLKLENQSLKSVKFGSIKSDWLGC
Thrombin inh – counter-screen for RPN11 inhibitors: inhibition of bovine thrombin. shares compounds with Rpn11 inh. bovine thrombin cleavage of Ub4-pepOG, fluorescence polarization. inhibition, % at 20 µM. 13% of 1,900 active;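 active = mean inhibition at least 40% at 20 µM, or signal 3 deviations below plate average, so some actives read negative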;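 note: plate controls were thrombin with DMSO for no effect and buffer wells lacking thrombin for full effect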
An asterisk follows results filed as active; · = not tested or not shown; + = active, no number. An excerpt weighted towards active compounds, which were near 2.3% of everything screened. Cut-off read from the data, not from the text of the source, unless noted: active = inhibition above about 40%; inactive = the rest.

SMILES	SKN-1 inh	DNMT1 block	Rpn11 inh	CSN deneddyl inh	MT1-MMP act inh	SUMO1-SIM PPI	DNMT1 inh conf	DNMT1 interf	Rpn11 inh conf	MMP-2 counter	Thrombin inh	others
O=C(CN1C(=O)S/C(=C\c2ccc(-c3cc(C(=O)O)ccc3Cl)o2)C1=O)Nc1ccc2c(c1)OCO2	4.1	96.5*	169.2*	18.2	2.4	113.9*	21.6	-12.8	34.5	4.2	21.1	DNMT1 interf DR=>99
CCCSC1=N/C(=C\C=C\c2ccco2)C(=O)S1	18.1	106.1*	81.1*	58.9	-5.9	32.4	8.6	2.8	4.2	34.1	6.7
O=C(NC(c1ccccc1)c1ccc2ccccc2n1)C1CCN(Cc2ccc(Cl)c(Cl)c2)CC1 (stereo not drawn)	-1.7	-10.0	3.6	4.7	0.4	26.1	·	·	·	·	·
CCCCCCCCN1C(=O)[C@H](CC(=O)NCc2ccc(C)o2)C[C@@]2(C(=O)OC)CCCCC=C12	0.4	·	·	3.0	-0.2	6.4	·	·	·	·	·
CCOc1ccc(NC(=O)CN(C)C(=O)c2csc3c2CCCC3)cc1OCC	-0.9	-1.9	3.6	0.0	1.9	-3.3	·	·	·	·	·
Cc1cc(=O)n2[nH]c(-c3ccsc3-n3c(C)ccc3C)cc2n1	4.1	66.9*	39.1*	41.8	-22.3	37.9	7.9	1.2	-7.1	-5.9	12.1
CCC(OC(=O)c1ccco1)C(=O)NCc1ccc(OC)cc1 (stereo not drawn)	-0.5	0.4	-0.7	-1.2	0.8	4.3	·	·	·	·	·
Cc1cccc(NC(=O)CCS(=O)(=O)c2ccc3nc(C)sc3c2)c1	-17.2	-2.5	-7.5	5.0	4.7	10.2	·	·	·	·	·
CCN(CC)c1ccc2cc(C(N)=O)c(=N)oc2c1	-81.2	2.3	·	-89.9	-108.3	-16.5	·	·	·	·	·
COC(=O)c1ccccc1NC(=O)CCS(=O)(=O)c1ccc(Br)cc1	8.8	90.5*	43.3*	16.7	-2.2	31.6	95.2*	6.0	114.0*	25.0	-51.1	DNMT1 interf DR=>99
CN(C)c1ccc(-c2csc(C(C)(O)c3cccc(F)c3)n2)cc1 (stereo not drawn)	-15.3	8.2	-3.2	-1.2	-3.9	-1.1	·	·	·	·	·
N#C/C(=C\C=C\c1ccccc1)c1nc(-c2ccc(Cl)cc2)cs1	17.1	1.7	15.0	0.9	-9.4	2.3	·	·	·	·	·
CC(=O)Nc1cccc(-c2ccnc3c2CC(C(=O)NCc2cccs2)O3)c1 (stereo not drawn)	-15.2	1.1	2.3	-7.0	11.2	0.2	·	·	·	·	·
Clc1ccc(OCc2nc(-c3ccccn3)n[nH]2)cc1	-10.1	-2.4	-3.7	5.0	6.4	1.0	·	·	·	·	·
COc1ccccc1CNc1nc(NCc2ccc3occc3c2)c2sccc2n1	12.5	-24.3	3.2	-5.3	-3.3	-9.9	·	·	·	·	·
O=C(c1ccccc1F)N1CCC2CC1c1cc(N3CCCCC3)ccc12 (stereo not drawn)	8.2	1.1	15.4	9.9	-1.6	-0.6	·	·	·	·	·
CCCC1=NN2C(=N)/C(=C\c3ccc(SCc4ccco4)o3)C(=O)N=C2S1	43.8*	104.9*	124.0*	75.6*	-65.5	50.4*	14.1	-0.6	40.3*	-5.3	23.4
Cc1cccc(-n2cnc(C(=O)N/N=C\c3ccc(Br)cc3)c2)n1	15.6	51.9*	49.1*	15.0	3.8	-0.1	1.9	-1.6	-8.2	-39.2	-13.9
CC(C)CSC1=NSC2=NC(=O)/C(=C\c3cccs3)C(=N)N12	2.7	0.4	12.5	4.6	-16.3	-11.0	·	·	·	·	·
Fc1ccccc1CN1CCC(Cc2ccccc2)CC1	-7.6	70.5*	-6.4	-1.6	0.6	-0.2	4.5	5.4	·	·	·
Cc1ccc(Cn2c(/C=C/c3ccco3)nc3ccccc32)cc1	6.2	75.7*	59.1*	32.6	-17.7	-3.2	3.1	1.7	37.8	5.2	13.9
Cc1ccc(NC(=O)CN(C)C(=O)c2cc3c(s2)CCCCC3)cc1	-0.2	-1.5	4.6	-3.6	-0.7	1.8	·	·	·	·	·
CCC(=O)N1Cc2cc(C(=O)Nc3nccs3)nc(-c3cccc(-c4ccccc4OC)c3)c2[C@H]1CCO	8.7	·	·	3.1	0.0	8.6	·	·	·	·	·
c1ccc(N=NC2=NN(c3ccccc3)CS2)cc1	34.7	-6.5	10.1	3.6	20.8	-42.2	·	·	·	·	·
CN(C)CCN(C(=O)/C=C/c1cccs1)c1nc2c(F)cc(F)cc2s1	-1.5	58.0*	72.6*	30.2	1.3	0.7	3.2	2.0	27.4	-56.4	6.8
SMILES	SKN-1 inh	DNMT1 block	Rpn11 inh	CSN deneddyl inh	MT1-MMP act inh	SUMO1-SIM PPI	DNMT1 inh conf	DNMT1 interf	Rpn11 inh conf	MMP-2 counter	Thrombin inh	others
Cn1c(=O)c2cc(S(=O)(=O)NC(C(=O)Nc3cccc(F)c3)c3ccccc3)ccc2n(C)c1=O (stereo not drawn)	-5.7	82.8*	46.8*	-2.2	-1.7	3.7	0.8	3.9	71.5*	-31.6	-16.2
CCC(C)CN1C(=O)CN(S(C)(=O)=O)CC1(C)C(=O)Nc1c(C)cccc1C (stereo not drawn)	-3.3	·	·	-5.0	1.5	-1.7	·	·	·	·	·
Cc1ccccc1NC(=O)c1sc(Cl)nc1-c1ccccc1	9.4	-0.7	3.4	-2.5	7.3	0.2	·	·	·	·	·
Cc1ccc(F)c(S(=O)(=O)NC(=O)C2(C)CCN2C(=O)CCC2CCCC2)c1 (stereo not drawn)	12.2	1.4	-2.1	-4.9	2.2	4.5	·	·	·	·	·
CCOc1ccc(S(=O)(=O)N(CC(=O)N/N=C/c2ccc(-c3ccc([N+](=O)[O-])cc3)o2)c2ccccc2)cc1	17.5	99.9*	58.5*	8.7	1.9	0.8	11.2	-4.8	43.5*	74.3*	18.6
N#Cc1c(SCC(=O)Nc2nc3ccc(Br)cc3s2)sc2c(O)cc(=O)[nH]c12	21.1	79.8*	104.7*	29.0	-6.9	31.0	26.8	-3.9	53.2*	28.7	-5.3	DNMT1 interf DR=>99
O=C(N=Nc1c(O)[nH]c2ccc([N+](=O)[O-])cc12)c1cc(-c2ccccc2Cl)nc2ccccc12	-0.9	95.2*	37.3*	3.5	-2.3	21.0	-1.6	-19.5	-22.2	-10.4	-31.8
O=C(c1ccccc1)C(Nc1ccccn1)c1ccccc1 (stereo not drawn)	4.5	-1.4	-4.3	-9.0	1.4	-4.1	·	·	·	·	·
